Assay results reported in ChEMBL document CHEMBL4387779, “Design and synthesis of 4β-Acetamidobenzofuranone-podophyllotoxin hybrids and their anti-cancer evaluation” (Bioorg Med Chem Lett, 2019).

What was measured:
Assay type in all cases: functional, cell-based
A549 = assay: Cytotoxicity against human A549 cells after 24 hrs by MTT assay; conditions: A549, 24 h
Procedure, shortened: (§1)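 Cells seeded at 1×10⁴ per well in complete medium and held 18 h at 37 °C, 5% CO₂. Medium then replaced with fresh medium containing test compounds or etoposide at 0.5, 1 and 2 μM, incubated 24 h at 37 °C. MTT dye added for 2 h, formazan solubilized in extraction buffer, absorbance read at 570 nm. Values mean±SD, three experiments in triplicate.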

MCF7 = assay: Cytotoxicity against human MCF7 cells after 24 hrs by MTT assay; conditions: MCF7, 24 h; procedure, shortened: as §1
MDA-MB-231 = assay: Cytotoxicity against human MDA-MB-231 cells after 24 hrs by MTT assay; conditions: MDA-MB-231, 24 h; procedure, shortened: as §1
DU-145 = assay: Cytotoxicity against human DU145 cells after 24 hrs by MTT assay; conditions: DU-145, 24 h; procedure, shortened: as §1

SMILES | IC50 (A549) [nM] | IC50 (MCF7) [nM] | IC50 (MDA-MB-231) [nM] | IC50 (DU-145) [nM]
COc1cc(/C=C2\Oc3c(OC)cccc3C2=O)ccc1OCC(=O)N[C@@H]1c2cc3c(cc2[C@@H](c2cc(OC)c(OC)c(OC)c2)[C@H]2C(=O)OC[C@@H]21)OCO3 | 2990 | 2350 | 2600 | 3980
COc1cc([C@@H]2c3cc4c(cc3[C@@H](NC(=O)COc3ccc(/C=C5\Oc6ccccc6C5=O)cc3)[C@H]3COC(=O)[C@H]23)OCO4)cc(OC)c1OC | 100 | 130 | 450 | 970
COc1cc([C@@H]2c3cc4c(cc3[C@@H](O[C@@H]3O[C@@H]5CO[C@@H](C)O[C@H]5[C@H](O)[C@H]3O)[C@H]3COC(=O)[C@H]23)OCO4)cc(OC)c1O [ETOPOSIDE] | – | 2110 | – | 1970
COc1ccc(/C=C2\Oc3c(OC)cccc3C2=O)cc1OCC(=O)N[C@@H]1c2cc3c(cc2[C@@H](c2cc(OC)c(OC)c(OC)c2)[C@H]2C(=O)OC[C@@H]21)OCO3 | – | 1870 | 2180 | 2330
COc1ccc(/C=C2\Oc3ccccc3C2=O)cc1OCC(=O)N[C@@H]1c2cc3c(cc2[C@@H](c2cc(OC)c(OC)c(OC)c2)[C@H]2C(=O)OC[C@@H]21)OCO3 | 7230 | 6230 | 8230 | 2550
COc1cc([C@@H]2c3cc4c(cc3[C@@H](NC(=O)COc3c(OC)cc(/C=C5\Oc6c(OC)cccc6C5=O)cc3OC)[C@H]3COC(=O)[C@H]23)OCO4)cc(OC)c1OC | 1450 | 230 | 870 | 1220
COc1cc(/C=C2\Oc3ccccc3C2=O)ccc1OCC(=O)N[C@@H]1c2cc3c(cc2[C@@H](c2cc(OC)c(OC)c(OC)c2)[C@H]2C(=O)OC[C@@H]21)OCO3 | 2750 | 4510 | – | 3820
COc1cc([C@@H]2c3cc4c(cc3[C@@H](NC(=O)COc3ccc(/C=C5\Oc6c(OC)cccc6C5=O)cc3)[C@H]3COC(=O)[C@H]23)OCO4)cc(OC)c1OC | 1560 | 1980 | 1680 | 2090
